Reference: ChEMBL document CHEMBL1128331, “New antianginal nitro esters with reduced hypotensive activity. Synthesis and pharmacological evaluation of 3-[(nitrooxy)alkyl]-2H-1,3-benzoxazin-4(3H)-ones” (J Med Chem, 1995)

Assays:
Oryctolagus cuniculus [1] = species on record: Oryctolagus cuniculus; assay: Vasorelaxation activity in the isolated endothelium-denuded rabbit aorta; assay type: functional
Procedure, shortened: (§1)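 Endothelium-denuded rabbit aortic strips, precontracted to a stable plateau, then given increasing concentrations cumulatively in the organ chamber; IC50 calculated from the concentration-response curves.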

Rattus norvegicus [2] = assay: Concentration required to reduce mean arterial blood pressure in rat after intravenous administration.; assay type: functional; conditions: Artery
Procedure, shortened: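 Male Sprague-Dawley rats (350-400 g), urethane 1.25 g/kg ip, tracheal cannula. Carotid catheter records mean arterial pressure continuously; heart rate taken from the pressure wave. Dosing through femoral vein, 1 mL/kg over 20 s. Change expressed as percent of basal; ED20 (dose giving 20% MABP fall) taken from the dose-response curve.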

Rattus norvegicus [3] = species on record: Rattus norvegicus; assay: Selectivity index as the ratio of doses requires to induce a reduction in MABP and that required to prevent ECG changes.; assay type: functional
Procedure, shortened: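 Ratio of the iv ED20 for a 20% fall in mean arterial pressure to the iv ED50 for preventing ECG changes, both measured in urethane-anesthetized rats.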

Rattus norvegicus [4] = species on record: Rattus norvegicus; assay: Inhibition of vasopressin-induced ECG changes in rat; assay type: functional
Procedure, shortened: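 Urethane-anesthetized (1.25 g/kg ip) male Sprague-Dawley rats, lead II ECG. Arg8-vasopressin 1 IU/kg iv (1 mL/kg over 20 s) given 10 min after iv drug or vehicle (GTN 1 min before). T-wave rise measured in mV. 8 rats per dose; percent inhibition against mean control; ED50 from dose-effect regression line.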

[5] = Partition coefficient (logP); assay type: physicochemical; conditions: octanol/water
Rattus norvegicus [6] = assay: Inhibition of methacholine-induced ECG changes in the anesthetized rat after intravenous administration.; assay type: functional
Procedure, shortened: (§2)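 Urethane-anesthetized male Sprague-Dawley rats, lead II ECG. Methacholine 8.0 µg in 0.02 mL over 1 s delivered into coronary arteries via a tube passed through the right carotid artery into the coronary ostia; S-T elevation measured in mV. Injection repeated at intervals after a single iv or oral dose. Five rats per dose; percent inhibition over basal; ED50.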

Rattus norvegicus [7] = assay: Inhibition of methacholine-induced ECG changes in the anesthetized rat after oral administration.; assay type: functional; procedure, shortened: as §2
Oryctolagus cuniculus [8] = species on record: Oryctolagus cuniculus; assay: Compound was tested for vasorelaxation activity in the isolated endothelium-denuded rabbit aorta; assay type: functional; procedure, shortened: as §1

IC50 (Oryctolagus cuniculus [1]) | logP [5] | IC50 (Oryctolagus cuniculus [8]) | Structure (SMILES) | ED20 (Rattus norvegicus [2]) | Selectivity index (Rattus norvegicus [3]) | ED50 (Rattus norvegicus [4]) | ED50 (Rattus norvegicus [6]) | ED50 (Rattus norvegicus [7])
0.36 µM |  |  | Cc1cccc2c1OCN(CCO[N+](=O)[O-])C2=O | 0.88 mg/kg | 15 | 0.0582 mg/kg |  | 
0.037 µM | 2.56 |  | O=C1c2cc(Cl)ccc2OCN1CCO[N+](=O)[O-] | 0.088 mg/kg | 0.87 | 0.107 mg/kg |  | 
0.23 µM | 1.83 |  | COc1ccc2c(c1)C(=O)N(CCO[N+](=O)[O-])CO2 | > 1 mg/kg | 421 | 0.0051 mg/kg | 0.013 mg/kg | 0.1 mg/kg
0.098 µM |  |  | O=C1c2ccccc2OCN1CCCCCO[N+](=O)[O-] | 0.73 mg/kg | 13 |  |  | 
0.11 µM | 2.41 |  | Cc1ccc2c(c1)OCN(CCO[N+](=O)[O-])C2=O | 0.22 mg/kg | 17.5 |  |  | 
0.047 µM | 1.83 |  | COc1ccc2c(c1)OCN(CCO[N+](=O)[O-])C2=O | 0.29 mg/kg | 147 | 0.002 mg/kg | > 0.01 mg/kg | > 0.3 mg/kg
0.64 µM |  |  | CN(C)/C=N/c1ccc2c(c1)C(=O)N(CCO[N+](=O)[O-])CO2 | 1.27 mg/kg | 131 |  | 0.0171 mg/kg | > 0.3 mg/kg
0.125 µM |  |  | Cc1cccc2c1C(=O)N(CCO[N+](=O)[O-])CO2 | 0.3 mg/kg | 65 | 0.0046 mg/kg | > 0.01 mg/kg | 
0.07 µM | 2.56 |  | O=C1c2ccc(Cl)cc2OCN1CCO[N+](=O)[O-] | 0.79 mg/kg | 72 |  |  | 
 | 2.73 | 0.22 µM | O=C1c2ccc(C(F)(F)F)cc2OCN1CCO[N+](=O)[O-] | > 0.3 mg/kg | 200 | 0.0015 mg/kg | 0.082 mg/kg | > 0.3 mg/kg
0.077 µM |  |  | O=C1c2ccccc2OCN1CCCO[N+](=O)[O-] |  |  |  | 0.001 mg/kg | 
 |  |  | O=C(NCCO[N+](=O)[O-])c1cccnc1 [NICORANDIL] | 0.16 mg/kg |  | 0.94 mg/kg | 0.047 mg/kg | 3 mg/kg
0.035 µM | 2.41 |  | Cc1ccc2c(c1)C(=O)N(CCO[N+](=O)[O-])CO2 | 0.037 mg/kg | 8.6 | 0.006 mg/kg | 0.00041 mg/kg | 0.142 mg/kg
0.094 µM | 1.85 |  | O=C1c2ccccc2OCN1CCO[N+](=O)[O-] [SINITRODIL] | 0.19 mg/kg | 90 | 0.0021 mg/kg |  | 0.118 mg/kg
0.071 µM | 1.28 |  | N#Cc1ccc2c(c1)C(=O)N(CCO[N+](=O)[O-])CO2 | > 0.3 mg/kg | 26 |  |  | 

Structure (SMILES) | IC50 (Oryctolagus cuniculus [1]) | logP [5] | IC50 (Oryctolagus cuniculus [8]) | ED20 (Rattus norvegicus [2]) | Selectivity index (Rattus norvegicus [3]) | ED50 (Rattus norvegicus [4]) | ED50 (Rattus norvegicus [6]) | ED50 (Rattus norvegicus [7])
O=[N+]([O-])OCC(CO[N+](=O)[O-])O[N+](=O)[O-] [NITROGLYCERIN] | 0.016 µM |  |  | 0.0054 mg/kg | 0.01 | 0.545 mg/kg | 0.036 mg/kg | 
O=C1c2cc([N+](=O)[O-])ccc2OCN1CCO[N+](=O)[O-] | 0.021 µM | 1.57 |  | 0.076 mg/kg | 1.2 | 0.064 mg/kg |  | 
